Results as given in ChEMBL document CHEMBL4024801, “Synthesis and Structure-Activity Relationship (SAR) Studies of Novel Pyrazolopyridine Derivatives as Inhibitors of Enterovirus Replication” (J Med Chem, 2018).

How the values were obtained:
[1] = test system: Enterovirus A71; assay: Antiviral activity against Enterovirus A71 infected in monkey LLC-MK2 cells assessed as protection against virus-induced cytopathic effect after 3 to 4 days by crystal violet staining-based spectrophotometric method; format: functional, cell-based; conditions: Enterovirus A
In short: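 EV-A71 was tested in LLC-MK2 cells grown in DMEM with 10% FBS, penicillin, streptomycin and glutamine, at a low MOI preset to give full CPE in 3–4 days. Compound was dissolved in DMSO and diluted 2-fold, in triplicate. Cells were fixed with formaldehyde when control CPE was maximal, then stained with crystal violet and read at OD590. EC50 came from a 7-point four-parameter or sigmoidal fit.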

[2] = test system: LLC-MK2; assay: Cytotoxicity against monkey LLC-MK2 cells after 3 to 4 days by crystal violet staining-based spectrophotometric method; format: cell-based, Macaca mulatta; conditions: rhesus monkey
In short: (§1)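 Uninfected cells (HeLa-RW or LLC-MK2, in DMEM with penicillin, streptomycin, glutamine and 10% FBS) were exposed to serial 2-fold compound dilutions for the same period as the CPE assay. They were then fixed with formaldehyde, stained with crystal violet and read by OD590 spectrophotometry to derive CC50. Values are means ± s.d. of 3 experiments, or the average of triplicates in one.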

[3] = Selectivity index, ratio of CC50 for human HeLa-RW cells to EC50 for Coxsackievirus B3; format: toxicity; conditions: read-out: Ratio CC50/EC50
In short: (§2)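 HeLa-RW cells in DMEM with 10% FBS were used for both arms. For EC50, cells were infected with CVB3-H3 at a low MOI giving full CPE in 3–4 days and exposed to 2-fold compound dilutions, in triplicate, with a 7-point fit. For CC50, uninfected cells got 2-fold dilutions for the same period. Both arms were fixed, crystal violet-stained and read at OD590.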

[4] = test system: Poliovirus 1; assay: Antiviral activity against Poliovirus 1 infected in human HeLa-RW cells assessed as protection against virus-induced cytopathic effect after 3 to 4 days by crystal violet staining-based spectrophotometric method; format: functional, cell-based; conditions: Enterovirus C
In short: (§3)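 HeLa-RW cells grown in DMEM with penicillin, streptomycin, glutamine and 10% FBS. They were infected at a low MOI pre-set to give full CPE in 3-4 days. Compound in DMSO was added as serial 2-fold dilutions (7 points), each in triplicate. When control CPE was maximal, cells were fixed with 4% formaldehyde, stained with 0.25% crystal violet and read at OD590. EC50 came from a four-parameter or sigmoidal fit.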

[5] = Cytotoxicity against human HeLa-RW cells after 3 to 4 days by crystal violet staining-based spectrophotometric method; format: cell-based; conditions: hela-rw; in short: as §1
[6] = test system: Poliovirus 3; assay: Antiviral activity against Poliovirus 3 infected in human HeLa-RW cells assessed as protection against virus-induced cytopathic effect after 3 to 4 days by crystal violet staining-based spectrophotometric method; format: functional, cell-based; conditions: Enterovirus C; in short: as §3
[7] = test system: Coxsackievirus B3; assay: Antiviral activity against Coxsackievirus B3 infected in human HeLa-RW cells assessed as protection against virus-induced cytopathic effect after 3 to 4 days by crystal violet staining-based spectrophotometric method; format: functional, cell-based; conditions: Enterovirus B; in short: as §3
[8] = Selectivity index, ratio of CC50 for monkey LLC-MK2 cells to EC50 for Enterovirus A71; format: toxicity; conditions: read-out: Ratio CC50/EC50
In short: as §2, with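 “LLC-MK2” for “HeLa-RW”, “EV-A71” for “CVB3-H3”, “triplicate.” for “triplicate, with a 7-point fit.”, “formaldehyde-fixed,” for “fixed,”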

SMILES | EC50 [1] [µM] | CC50 [2] [µM] | selectivity ratio [3] | EC50 [4] [µM] | CC50 [5] [µM] | EC50 [6] [µM] | EC50 [7] [µM] | selectivity ratio [8]
CC(C)n1ncc2c(C(=O)Nc3ncccn3)cc(-c3ccsc3)nc21 | 1.2 | 50 | 33.3 | > 10 | 40 | > 10 | 1.2 | 41.7
CC(C)n1ncc2c(C(=O)Nc3ccncn3)cc(-c3cccs3)nc21 | 0.5 | 50 | 33.3 | > 10 | 20 | > 10 | 0.6 | 100
CC(C)n1ncc2c(C(=O)Nc3ccccn3)cc(C3CC3)nc21 | 4.7 | 25 | 5.3 | > 25 | 25 | > 25 | 4.7 | 5.3
CC(C)n1ncc2c(C(=O)Nc3ccc(F)cc3F)cc(-c3cccs3)nc21 | 1.6 | > 200 | > 143 | > 25 | > 200 | > 25 | 1.4 | > 125
CC(C)n1ncc2c(C(=O)Nc3ccncn3)cc(-c3ccsc3)nc21 | 0.8 | > 200 | > 167 | > 10 | > 200 | > 10 | 1.2 | > 250
CC(C)n1ncc2c(C(=O)Nc3ccccc3F)cc(-c3cncs3)nc21 | 3.7 | 100 | > 60.6 | > 25 | > 200 | > 25 | 3.3 | 27
CC(C)n1ncc2c(C(=O)Nc3cc(F)ccc3F)cc(-c3cccs3)nc21 | 3.5 | 100 | > 74.1 | > 25 | > 200 | > 25 | 2.7 | 28.6
CC(C)n1ncc2c(C(=O)Nc3ccncc3)cc(-c3cccs3)nc21 | 0.4 | 6.3 | 10 | > 10 | 6 | > 10 | 0.6 | 15.8
CC(C)n1ncc2c(NC(=O)c3ccc(F)cc3)cc(-c3cccs3)nc21 | 4 | 50 | 2.6 | > 10 | 12 | > 10 | 4.7 | 12.5
CC(C)n1ncc2c(C(=O)Nc3ccccc3F)cc(-c3cccnc3)nc21 | > 10 | 50 | 5.4 | > 25 | 37.5 | > 25 | 7 | –
CC(C)n1ncc2c(C(=O)Nc3ncccn3)cc(-c3cccs3)nc21 | 0.5 | 75 | 62.5 | > 10 | 37.5 | > 10 | 0.6 | 150
CC(C)n1ncc2c(C(=O)Nc3ccc(S(C)(=O)=O)cc3)cc(-c3cccs3)nc21 | 0.5 | 50 | 200 | > 10 | 200 | > 10 | 1 | 100
CNS(=O)(=O)c1cccc(NC(=O)c2cc(-c3cccs3)nc3c2cnn3C(C)C)c1 | 0.7 | 25 | 24 | > 10 | 12 | > 10 | 0.5 | 35.7
CC(C)n1ncc2c(C(=O)Nc3ccccc3S(N)(=O)=O)cc(-c3cccs3)nc21 | 2.5 | 25 | 3.8 | > 25 | 10 | > 25 | 2.6 | 10
CC(C)n1ncc2c(C(=O)Nc3ccccn3)cc(-c3cccs3)nc21 | 0.5 | > 200 | > 250 | > 10 | > 200 | > 10 | 0.8 | > 400
CC(C)n1ncc2c(C(=O)Nc3ccccc3F)cc(-c3ccncc3)nc21 | > 10 | 45 | 7.4 | > 25 | 37.5 | > 25 | 5.1 | –
CC(C)n1ncc2c(C(=O)Nc3cccc(F)c3)cc(-c3cccs3)nc21 | 2.4 | > 200 | > 250 | > 25 | > 200 | > 25 | 0.8 | > 83.3
CC(C)n1ncc2c(C(=O)Nc3ccccc3F)cc(-c3ccccc3)nc21 | 5.7 | > 200 | 8.3 | > 25 | 37.5 | > 25 | 4.5 | > 35.1
CC(C)n1ncc2c(C(=O)N3CCc4cccnc43)cc(-c3cccs3)nc21 | 12.5 | 50 | 4 | > 10 | 37.5 | > 10 | 9.4 | 4
CC(C)n1ncc2c(C(=O)Nc3ccc(F)cc3)cc(-c3ccco3)nc21 | 2.6 | > 200 | > 83 | > 25 | > 200 | > 25 | 2.4 | > 76.9
CC(C)n1ncc2c(C(=O)Nc3ccc(F)c(S(N)(=O)=O)c3)cc(-c3cccs3)nc21 | 0.8 | 50 | > 182 | > 10 | > 200 | > 10 | 1.1 | 62.5
CC(C)n1ncc2c(C(=O)Nc3ccc(F)cc3)cc(-c3cccs3)nc21 | 0.9 | > 200 | > 286 | > 25 | > 200 | > 25 | 0.7 | > 222
CC(C)n1ccc2c(C(=O)Nc3ccc(F)cc3)cc(-c3cccs3)nc21 | > 25 | > 200 | > 64.5 | > 25 | > 200 | > 25 | 3.1 | –
CC(C)n1ncc2c(C(=O)Nc3cccnc3)cc(-c3ccsc3)nc21 | 2.4 | 37 | 30 | > 10 | 18 | > 10 | 0.6 | 15.4
CC(C)n1ncc2c(C(=O)Nc3ccccn3)cc(-c3ccccc3)nc21 | 0.7 | 12.5 | 11.8 | > 25 | 18.8 | > 25 | 1.6 | 17.9
CC(C)n1ncc2c(C(=O)Nc3ccccc3F)cc(-c3ccccn3)nc21 | > 10 | 100 | > 29 | > 25 | > 200 | > 25 | 6.9 | –
CC(C)n1ncc2c(C(=O)Nc3cccc(S(=O)(=O)N(C)C)c3)cc(-c3cccs3)nc21 | 0.8 | > 200 | 12 | > 10 | 12 | > 10 | 1 | > 250
CC(C)n1ncc2c(C(=O)Nc3c(F)cccc3F)cc(-c3cccs3)nc21 | 3.4 | > 200 | > 62.5 | > 25 | > 200 | > 25 | 3.2 | > 58.8
CC(C)n1ncc2c(C(=O)Nc3ccc(F)c(F)c3)cc(-c3cccs3)nc21 | > 25 | > 200 | > 154 | > 10 | > 200 | > 10 | 1.3 | –
CC(C)n1ncc2c(C(=O)Nc3ccccn3)cc(-c3ccsc3)nc21 | 0.8 | 25 | 15 | > 10 | 18 | > 10 | 1.2 | 31.3
